# Source: ChEMBL document CHEMBL4130635, “2,4-Diaminoquinazolines as Dual Toll-like Receptor (TLR) 7/8 Modulators for the Treatment of Hepatitis B Virus” (J Med Chem, 2018)
# Active and inactive are the calls of the source. No cut-off for these calls is given here.
# Experiments:
# [1] = Intrinsic clearance in rat liver microsomes assessed per mg protein at 1 uM up to 60 mins; type: ADME, microsome; conditions: read-out: CLH
# Plasma [2] = test: Proinflammatory activity in C57BL/6J mouse plasma assessed as TNFalpha levels at 1 mg/kg, po by multiplex assay (reference value: 70 pg/ml); type: functional
# Liver [3] = test: Upregulation of IP-10 mRNA expression levels in C57BL/6J mouse liver at 3 mg/kg, po by RT-qPCR analysis (reference value: 1); type: functional
# [4] = AUC (0 to last) in C57BL/6J mouse liver at 10 mg/kg, po by LC-MS analysis; type: ADME, organism-based; conditions: in vivo
# In short: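 Healthy C57BL/6 mice were dosed once by mouth at 0.3, 1, 3, 10 or 30 mg/kg in 20% HP-β-CD, in groups of 15 per dose. Three mice per group were sacrificed at 0.5, 1, 2, 4 or 7 h, and plasma and liver compound levels were measured by LC–MS. Values were rounded to whole numbers.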
# Cynomolgus monkey [5] = test: Effect on cytokine profile in cynomolgus monkey plasma assessed as IP10 levels at 9 mg/kg, po after 24 hrs by Luminex assay (reference value: 18.5 pg/ml); type: functional, Macaca fascicularis
# In short: (§1)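 Healthy cynomolgus monkeys given single oral doses of 1, 3, 9 and 30 mg/kg, with a 2-week wash-out planned between doses. Systemic cytokine levels in plasma were sampled at 0.5, 1, 2, 4, 9 and 24 h postdose.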
# [6] = biological target: T1, TLR7 and TLR8 (Homo sapiens) (UniProt Q9NYK1+Q9NR97); test: Agonist activity at TLR7/8 in human PBMCs co-cultured with primary human hepatocytes infected with HBV genotype C for 12 days assessed as increase in fractalkine sCD40L levels up to 5 uM measured after 42 days
# [7] = Cmax in cynomolgus monkey plasma at 9 mg/kg, po by LC-MS analysis; type: ADME, organism-based, Macaca fascicularis; parameters: dose 9 mg/kg, route oral
# In short: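 Healthy cynomolgus monkeys received oral doses of 1, 3, 9 and 30 mg/kg, with a 2-week wash-out between doses. Systemic compound concentrations by LC−MS at 0.25, 0.5, 1, 2, 4, 8 and 24 h postdose.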
# Cynomolgus monkey [8] = test: Induction of IFNalpha levels in cynomolgus monkey plasma at 3 mg/kg, po after 24 hrs by ELISA; type: functional, Macaca fascicularis; in short: as §1
# Cynomolgus monkey [9] = test: Induction of ISG response in cynomolgus monkey plasma assessed as upregulation of Isg15 mRNA expression at 1 mg/kg, po after 24 hrs by Fluidigm RT-qPCR analysis (reference value: 1); type: functional, Macaca fascicularis
# In short: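 Cynomolgus monkeys, single oral doses of 1, 3, 9 and 30 mg/kg with a planned 2-week wash-out between doses. Systemic ISG (ISG15, Mx1, OAS1) mRNA was measured by Fluidigm RT-qPCR at 1, 2, 4, 8 and 24 h postdose.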
# [10] = system: Toll-like receptor 7/8 (Homo sapiens); test: Agonist activity at TLR7/8 in human PBMCs assessed as decrease in intracellular HBV-rcDNA levels in human hepatocytes infected with HBV genotype C for 12 days followed by exposure to conditioned supernatant from up to 5 uM compound treated PBMCs measured after 42 days
# Liver [11] = test: Proinflammatory activity in C57BL/6J mouse liver assessed as IL-6 levels at 3 mg/kg, po by multiplex assay (reference value: 10 pg/g); type: functional
# Plasma [12] = test: Upregulation of IP-10 mRNA expression levels in C57BL/6J mouse plasma at 1 mg/kg, po by RT-qPCR analysis (reference value: 1); type: functional
# [13] = AUC in Sprague-Dawley rat at 10 mg/kg, po; type: ADME, organism-based; conditions: in vivo
# In short: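 Male Sprague-Dawley rats were given 10 mg/kg orally as a solution. Compound was sampled from the portal vein, the systemic circulation and the liver.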
# Plasma [14] = test: Anti-inflammatory activity in C57BL/6J mouse plasma assessed as IL-10 levels at 0.3 mg/kg, po by multiplex assay (reference value: 120 pg/ml); type: functional
# In short: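 Single oral gavage in 20% HP-β-CD to healthy C57BL/6 mice, groups of 15 at 0.3, 1, 3, 10 or 30 mg/kg. Three mice per group sacrificed at 0.5, 1, 2, 4 or 7 h. Plasma and liver cytokines by multiplex, maximum level reported, rounded to nearest multiple of 5.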
# Plasma [15] = test: Proinflammatory activity in C57BL/6J mouse plasma assessed as IL-1beta levels at 0.3 mg/kg, po by multiplex assay (reference value: 60 pg/ml); type: functional
# Cynomolgus monkey [16] = test: Upregulation of Tlr8 expression in cynomolgus monkey plasma at 1 to 30 mg/kg, po after 24 hrs by Fluidigm RT-qPCR analysis; type: functional, organism-based; conditions: Macaca fascicularis
# Cynomolgus monkey [17] = test: Proinflammatory activity in cynomolgus monkey plasma assessed as TNFalpha levels at 3 mg/kg, po after 24 hrs by Luminex assay (reference value: 285 pg/ml); type: functional, Macaca fascicularis
# Cynomolgus monkey [18] = test: Toxicity in cynomolgus monkey assessed as change in body temperature up to 30 mg/kg, po; type: organism-based, Macaca fascicularis; conditions: in vivo
# Liver [19] = test: Upregulation of IP-10 mRNA expression levels in C57BL/6J mouse liver at 1 mg/kg, po by RT-qPCR analysis (reference value: 1); type: functional
# [20] = biological target: T1, TLR7 and TLR8 (Homo sapiens); test: Agonist activity at TLR7/8 in human PBMCs co-cultured with primary human hepatocytes infected with HBV genotype C for 12 days assessed as increase in IL-10 levels up to 5 uM measured after 42 days
# T1 sequence (Q9NR97 whole entry, looked up): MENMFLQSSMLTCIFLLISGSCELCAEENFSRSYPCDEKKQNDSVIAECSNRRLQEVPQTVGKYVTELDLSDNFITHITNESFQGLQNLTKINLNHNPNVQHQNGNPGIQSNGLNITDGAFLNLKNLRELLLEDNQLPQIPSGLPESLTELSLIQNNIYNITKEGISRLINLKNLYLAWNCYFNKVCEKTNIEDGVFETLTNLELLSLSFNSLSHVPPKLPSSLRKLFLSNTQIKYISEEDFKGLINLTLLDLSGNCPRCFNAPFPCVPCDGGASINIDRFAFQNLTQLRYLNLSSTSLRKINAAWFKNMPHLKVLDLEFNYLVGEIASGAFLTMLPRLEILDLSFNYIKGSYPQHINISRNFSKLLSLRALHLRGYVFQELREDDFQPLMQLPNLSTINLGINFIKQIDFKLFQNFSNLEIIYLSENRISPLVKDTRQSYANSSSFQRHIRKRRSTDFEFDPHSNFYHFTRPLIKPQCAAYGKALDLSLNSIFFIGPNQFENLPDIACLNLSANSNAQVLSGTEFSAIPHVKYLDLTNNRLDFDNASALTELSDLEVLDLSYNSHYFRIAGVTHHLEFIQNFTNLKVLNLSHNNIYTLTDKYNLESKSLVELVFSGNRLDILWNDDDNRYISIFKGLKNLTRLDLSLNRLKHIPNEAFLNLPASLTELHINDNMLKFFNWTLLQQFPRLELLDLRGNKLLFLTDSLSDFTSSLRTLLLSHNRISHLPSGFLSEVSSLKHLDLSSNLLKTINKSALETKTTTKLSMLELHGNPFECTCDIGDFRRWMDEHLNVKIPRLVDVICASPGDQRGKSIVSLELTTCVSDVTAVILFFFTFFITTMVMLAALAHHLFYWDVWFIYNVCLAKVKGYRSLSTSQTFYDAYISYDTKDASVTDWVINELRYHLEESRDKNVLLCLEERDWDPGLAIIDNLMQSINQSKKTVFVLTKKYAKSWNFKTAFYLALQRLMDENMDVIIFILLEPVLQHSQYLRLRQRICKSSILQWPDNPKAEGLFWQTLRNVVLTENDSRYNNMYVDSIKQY
# T1 sequence (Q9NYK1 whole entry, looked up): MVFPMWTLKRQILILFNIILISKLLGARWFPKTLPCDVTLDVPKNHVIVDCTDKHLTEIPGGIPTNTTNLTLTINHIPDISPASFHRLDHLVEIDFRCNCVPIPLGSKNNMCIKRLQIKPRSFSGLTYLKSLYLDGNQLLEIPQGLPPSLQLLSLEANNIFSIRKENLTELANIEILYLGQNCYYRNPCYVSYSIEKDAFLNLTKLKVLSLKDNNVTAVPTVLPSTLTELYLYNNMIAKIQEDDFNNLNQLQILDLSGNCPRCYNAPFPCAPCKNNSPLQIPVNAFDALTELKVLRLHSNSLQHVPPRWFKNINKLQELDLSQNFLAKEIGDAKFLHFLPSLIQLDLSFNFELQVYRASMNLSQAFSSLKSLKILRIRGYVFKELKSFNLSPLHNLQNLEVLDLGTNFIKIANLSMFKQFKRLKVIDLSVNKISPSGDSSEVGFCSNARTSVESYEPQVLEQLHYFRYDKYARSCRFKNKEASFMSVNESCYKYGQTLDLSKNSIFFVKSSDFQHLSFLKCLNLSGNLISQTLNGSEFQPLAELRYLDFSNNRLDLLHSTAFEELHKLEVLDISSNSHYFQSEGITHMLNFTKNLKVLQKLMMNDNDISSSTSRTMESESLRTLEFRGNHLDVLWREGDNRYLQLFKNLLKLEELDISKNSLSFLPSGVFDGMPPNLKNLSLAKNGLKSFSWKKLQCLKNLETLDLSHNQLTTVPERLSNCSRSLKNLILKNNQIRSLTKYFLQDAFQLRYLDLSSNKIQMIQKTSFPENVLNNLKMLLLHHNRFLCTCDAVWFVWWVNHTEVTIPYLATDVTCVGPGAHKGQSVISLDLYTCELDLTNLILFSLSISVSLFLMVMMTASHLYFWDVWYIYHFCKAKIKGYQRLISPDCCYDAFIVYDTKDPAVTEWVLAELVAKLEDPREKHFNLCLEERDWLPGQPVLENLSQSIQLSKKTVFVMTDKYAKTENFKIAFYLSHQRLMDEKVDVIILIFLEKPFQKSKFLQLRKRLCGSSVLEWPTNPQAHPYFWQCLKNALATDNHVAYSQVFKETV
smiles,measurement,setting,value
CCC[C@@H](CCO)Nc1nc(N)nc2c(F)cccc12,microsomal CLint at 1 µM,[1],24 µL/min/mg
same,Activity,Plasma [2],335 pg/mL
same,fold change (FC),Liver [3],845
same,AUClast,[4],2315 ng·h/g
same,Activity,Cynomolgus monkey [5],2400 pg/mL
same,Activity,[6],Active
same,Cmax,[7],815 ng/mL
same,Activity,Cynomolgus monkey [8],>51200 pg/mL
same,fold change (FC),Cynomolgus monkey [9],145
same,Activity,[10],Active
same,Activity,Liver [11],3225 pg/g
same,fold change (FC),Plasma [12],845
same,AUC,[13],49 ng·h/mL
same,Activity,Plasma [14],345 pg/mL
same,Activity,Plasma [15],50 pg/mL
same,Activity,Cynomolgus monkey [16],inactive
same,Activity,Cynomolgus monkey [17],70 pg/mL
same,Activity,Cynomolgus monkey [18],Non-Toxic
same,fold change (FC),Liver [19],775
same,Activity,[20],Active
